Test system: Japanese patients with advanced solid tumors
Experiment: Phase 1 study: safety, tolerability, DLT and treatment-emergent adverse events
Format: in vivo, human
Summary of the method: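 Open-label single-arm dose levels of 80 or 105 mg/m2 IV were given on day 1 of 14-day cycles, with at most 6 patients per level. Adverse events were graded by CTCAE v4.03. DLTs were related events in cycle 1 meeting predefined hematologic or nonhematologic criteria. Tolerability required a cycle 1 DLT rate <33%. Primary G-CSF prophylaxis was barred during DLT evaluation; G-CSF was allowed for treatment-emergent neutropenia and as secondary prophylaxis.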

COc1cccc(OCCCN)c1-c1cc(Nc2cnc(C#N)cn2)n[nH]1 [Prexasertib]
TEAE related to study treatment: Lung infection (105 mg/m^2 N = 6, Grade 3 + 4): 0 n (%)
TEAE related to study treatment: Lymphocytopenia (105 mg/m^2 N = 6, Grade 3 + 4): 0 n (%)
TEAE related to study treatment: Nausea (105 mg/m^2 N = 6, Grade 3 + 4): 0 n (%)
TEAE related to study treatment: Neutropenia (105 mg/m^2 N = 6, Grade 3 + 4): 6 (100) n (%)
TEAE related to study treatment: Pyrexia (105 mg/m^2 N = 6, Grade 3 + 4): 0 n (%)
TEAE related to study treatment: Rash (105 mg/m^2 N = 6, Grade 3 + 4): 0 n (%)
TEAE related to study treatment: Rash maculopapular (105 mg/m^2 N = 6, Grade 3 + 4): 0 n (%)
TEAE related to study treatment: SVE (supraventricular extrasystoles) (105 mg/m^2 N = 6, Grade 3 + 4): 0 n (%)
TEAE related to study treatment: Stomatitis (105 mg/m^2 N = 6, Grade 3 + 4): 0 n (%)
TEAE related to study treatment: Thrombocytopenia (105 mg/m^2 N = 6, Grade 3 + 4): 1 (16.7) n (%)
TEAE related to study treatment: Anemia (105 mg/m^2 N = 6, Grade 4): 0 n (%)
TEAE related to study treatment: Any (105 mg/m^2 N = 6, Grade 4): 3 (50.0) n (%)
TEAE related to study treatment: Atrial fibrillation (105 mg/m^2 N = 6, Grade 4): 0 n (%)
TEAE related to study treatment: Constipation (105 mg/m^2 N = 6, Grade 4): 0 n (%)
TEAE related to study treatment: ECG QT prolonged (105 mg/m^2 N = 6, Grade 4): 0 n (%)
TEAE related to study treatment: Fatigue (105 mg/m^2 N = 6, Grade 4): 0 n (%)
TEAE related to study treatment: Febrile neutropenia (105 mg/m^2 N = 6, Grade 4): 0 n (%)
TEAE related to study treatment: Headache (105 mg/m^2 N = 6, Grade 4): 0 n (%)
TEAE related to study treatment: Hypocalcemia (105 mg/m^2 N = 6, Grade 4): 0 n (%)
TEAE related to study treatment: Leukopenia (105 mg/m^2 N = 6, Grade 4): 1 (16.7) n (%)
TEAE related to study treatment: Lung infection (105 mg/m^2 N = 6, Grade 4): 0 n (%)
TEAE related to study treatment: Lymphocytopenia (105 mg/m^2 N = 6, Grade 4): 0 n (%)
TEAE related to study treatment: Nausea (105 mg/m^2 N = 6, Grade 4): 0 n (%)
TEAE related to study treatment: Neutropenia (105 mg/m^2 N = 6, Grade 4): 3 (50.0) n (%)
TEAE related to study treatment: Pyrexia (105 mg/m^2 N = 6, Grade 4): 0 n (%)
TEAE related to study treatment: Rash (105 mg/m^2 N = 6, Grade 4): 0 n (%)
TEAE related to study treatment: Rash maculopapular (105 mg/m^2 N = 6, Grade 4): 0 n (%)
TEAE related to study treatment: SVE (supraventricular extrasystoles) (105 mg/m^2 N = 6, Grade 4): 0 n (%)
TEAE related to study treatment: Stomatitis (105 mg/m^2 N = 6, Grade 4): 0 n (%)
TEAE related to study treatment: Thrombocytopenia (105 mg/m^2 N = 6, Grade 4): 0 n (%)
Patients with at least 1 AE that led to a dose adjustment (105 mg/m^2 group): 3 patients
Patients with at least 1 AE that led to a dose delay (105 mg/m^2 group): 3 patients
Patients with at least 1 AE that led to dose reduction (105 mg/m^2 group (105 to 80 mg/m^2)): 1 patient
TEAE related to study treatment: Anemia (Total N = 12, Any grade): 3 (25.0) n (%)
TEAE related to study treatment: Any (Total N = 12, Any grade): 12 (100) n (%)
TEAE related to study treatment: Atrial fibrillation (Total N = 12, Any grade): 1 (8.3) n (%)
TEAE related to study treatment: Constipation (Total N = 12, Any grade): 3 (25.0) n (%)
TEAE related to study treatment: ECG QT prolonged (Total N = 12, Any grade): 2 (16.7) n (%)
TEAE related to study treatment: Fatigue (Total N = 12, Any grade): 2 (16.7) n (%)
TEAE related to study treatment: Febrile neutropenia (Total N = 12, Any grade): 2 (16.7) n (%)
TEAE related to study treatment: Headache (Total N = 12, Any grade): 1 (8.3) n (%)
TEAE related to study treatment: Hypocalcemia (Total N = 12, Any grade): 1 (8.3) n (%)
TEAE related to study treatment: Leukopenia (Total N = 12, Any grade): 12 (100) n (%)
TEAE related to study treatment: Lung infection (Total N = 12, Any grade): 1 (8.3) n (%)
TEAE related to study treatment: Lymphocytopenia (Total N = 12, Any grade): 2 (16.7) n (%)
TEAE related to study treatment: Nausea (Total N = 12, Any grade): 2 (16.7) n (%)
TEAE related to study treatment: Neutropenia (Total N = 12, Any grade): 11 (91.7) n (%)
TEAE related to study treatment: Pyrexia (Total N = 12, Any grade): 2 (16.7) n (%)
TEAE related to study treatment: Rash (Total N = 12, Any grade): 1 (8.3) n (%)
TEAE related to study treatment: Rash maculopapular (Total N = 12, Any grade): 2 (16.7) n (%)
TEAE related to study treatment: SVE (supraventricular extrasystoles) (Total N = 12, Any grade): 1 (8.3) n (%)
TEAE related to study treatment: Stomatitis (Total N = 12, Any grade): 1 (8.3) n (%)
TEAE related to study treatment: Thrombocytopenia (Total N = 12, Any grade): 8 (66.7) n (%)
TEAE related to study treatment: Anemia (Total N = 12, Grade 3): 1 (8.3) n (%)
TEAE related to study treatment: Any (Total N = 12, Grade 3): 5 (41.7) n (%)
TEAE related to study treatment: Atrial fibrillation (Total N = 12, Grade 3): 0 n (%)
TEAE related to study treatment: Constipation (Total N = 12, Grade 3): 0 n (%)
TEAE related to study treatment: ECG QT prolonged (Total N = 12, Grade 3): 0 n (%)
TEAE related to study treatment: Fatigue (Total N = 12, Grade 3): 0 n (%)
TEAE related to study treatment: Febrile neutropenia (Total N = 12, Grade 3): 1 (8.3) n (%)
TEAE related to study treatment: Headache (Total N = 12, Grade 3): 0 n (%)
TEAE related to study treatment: Hypocalcemia (Total N = 12, Grade 3): 0 n (%)
TEAE related to study treatment: Leukopenia (Total N = 12, Grade 3): 5 (41.7) n (%)
TEAE related to study treatment: Lung infection (Total N = 12, Grade 3): 0 n (%)
TEAE related to study treatment: Lymphocytopenia (Total N = 12, Grade 3): 1 (8.3) n (%)
TEAE related to study treatment: Nausea (Total N = 12, Grade 3): 0 n (%)
TEAE related to study treatment: Neutropenia (Total N = 12, Grade 3): 4 (33.3) n (%)
TEAE related to study treatment: Pyrexia (Total N = 12, Grade 3): 0 n (%)
TEAE related to study treatment: Rash (Total N = 12, Grade 3): 0 n (%)
TEAE related to study treatment: Rash maculopapular (Total N = 12, Grade 3): 0 n (%)
TEAE related to study treatment: SVE (supraventricular extrasystoles) (Total N = 12, Grade 3): 0 n (%)
TEAE related to study treatment: Stomatitis (Total N = 12, Grade 3): 0 n (%)
TEAE related to study treatment: Thrombocytopenia (Total N = 12, Grade 3): 3 (25.0) n (%)
TEAE related to study treatment: Anemia (Total N = 12, Grade 3 + 4): 2 (16.7) n (%)
TEAE related to study treatment: Any (Total N = 12, Grade 3 + 4): 12 (100) n (%)
TEAE related to study treatment: Atrial fibrillation (Total N = 12, Grade 3 + 4): 0 n (%)
TEAE related to study treatment: Constipation (Total N = 12, Grade 3 + 4): 0 n (%)
TEAE related to study treatment: ECG QT prolonged (Total N = 12, Grade 3 + 4): 0 n (%)
TEAE related to study treatment: Fatigue (Total N = 12, Grade 3 + 4): 0 n (%)
TEAE related to study treatment: Febrile neutropenia (Total N = 12, Grade 3 + 4): 2 (16.7) n (%)
TEAE related to study treatment: Headache (Total N = 12, Grade 3 + 4): 0 n (%)
TEAE related to study treatment: Hypocalcemia (Total N = 12, Grade 3 + 4): 0 n (%)
TEAE related to study treatment: Leukopenia (Total N = 12, Grade 3 + 4): 9 (75.0) n (%)
TEAE related to study treatment: Lung infection (Total N = 12, Grade 3 + 4): 0 n (%)
TEAE related to study treatment: Lymphocytopenia (Total N = 12, Grade 3 + 4): 1 (8.3) n (%)
TEAE related to study treatment: Nausea (Total N = 12, Grade 3 + 4): 0 n (%)
TEAE related to study treatment: Neutropenia (Total N = 12, Grade 3 + 4): 10 (83.3) n (%)
TEAE related to study treatment: Pyrexia (Total N = 12, Grade 3 + 4): 0 n (%)
TEAE related to study treatment: Rash (Total N = 12, Grade 3 + 4): 0 n (%)
TEAE related to study treatment: Rash maculopapular (Total N = 12, Grade 3 + 4): 0 n (%)
TEAE related to study treatment: SVE (supraventricular extrasystoles) (Total N = 12, Grade 3 + 4): 0 n (%)
TEAE related to study treatment: Stomatitis (Total N = 12, Grade 3 + 4): 0 n (%)
TEAE related to study treatment: Thrombocytopenia (Total N = 12, Grade 3 + 4): 4 (33.3) n (%)
TEAE related to study treatment: Anemia (Total N = 12, Grade 4): 1 (8.3) n (%)
TEAE related to study treatment: Any (Total N = 12, Grade 4): 7 (58.3) n (%)
TEAE related to study treatment: Atrial fibrillation (Total N = 12, Grade 4): 0 n (%)
TEAE related to study treatment: Constipation (Total N = 12, Grade 4): 0 n (%)
TEAE related to study treatment: ECG QT prolonged (Total N = 12, Grade 4): 0 n (%)
TEAE related to study treatment: Fatigue (Total N = 12, Grade 4): 0 n (%)
TEAE related to study treatment: Febrile neutropenia (Total N = 12, Grade 4): 1 (8.3) n (%)
TEAE related to study treatment: Headache (Total N = 12, Grade 4): 0 n (%)
TEAE related to study treatment: Hypocalcemia (Total N = 12, Grade 4): 0 n (%)
TEAE related to study treatment: Leukopenia (Total N = 12, Grade 4): 4 (33.3) n (%)
TEAE related to study treatment: Lung infection (Total N = 12, Grade 4): 0 n (%)
TEAE related to study treatment: Lymphocytopenia (Total N = 12, Grade 4): 0 n (%)
TEAE related to study treatment: Nausea (Total N = 12, Grade 4): 0 n (%)
TEAE related to study treatment: Neutropenia (Total N = 12, Grade 4): 6 (50.0) n (%)
TEAE related to study treatment: Pyrexia (Total N = 12, Grade 4): 0 n (%)
TEAE related to study treatment: Rash (Total N = 12, Grade 4): 0 n (%)
TEAE related to study treatment: Rash maculopapular (Total N = 12, Grade 4): 0 n (%)
TEAE related to study treatment: SVE (supraventricular extrasystoles) (Total N = 12, Grade 4): 0 n (%)
TEAE related to study treatment: Stomatitis (Total N = 12, Grade 4): 0 n (%)
TEAE related to study treatment: Thrombocytopenia (Total N = 12, Grade 4): 1 (8.3) n (%)
Frequently-reported TEAE: leukopenia (all 12 patients): 100%
Frequently-reported TEAE: neutropenia (all 12 patients): 91.7%
Frequently-reported TEAE: thrombocytopenia (all 12 patients): 66.7%
Nonhematologic grade 3 or 4 treatment-related TEAE (all 12 patients): no reported nonhematologic grade 3 or 4 treatment‐related TEAE
Treatment-related grade 4 TEAE: anemia (all 12 patients (1 instance)): 8.3%
Treatment-related grade 4 TEAE: febrile neutropenia (all 12 patients (1 instance)): 8.3%
Treatment-related grade 4 TEAE: thrombocytopenia (all 12 patients (1 instance)): 8.3%
Treatment-related grade 4 TEAE: leukopenia (all 12 patients (4 patients)): 33.3%
Treatment-related grade 4 TEAE: neutropenia (all 12 patients (6 patients)): 50.0%
AE that led to treatment interruption (all patients): No patients experienced AE that led to treatment interruption
Clinically significant cardiac toxicities or AE related to QT prolongation (all patients): No clinically significant cardiac toxicities or AE related to QT prolongation were observed
Discontinuation of the study due to an AE (all patients): no patients discontinued the study due to an AE
Patient deaths during the study (all patients): No patient deaths were reported
Patients with at least 1 AE that led to a dose adjustment (all patients (8 patients)): 66.7%
Patients with at least 1 AE that led to dose reduction (all patients (Five patients)): 41.7%
Patients with at least 1 AE that led to a dose delay (all patients (Six patients)): 50.0%
Dose reduction due to febrile neutropenia (all patients, 1 patient in each group): 16.7%
Dose delay due to neutropenia (all patients, 2 patients in each group): 33.3%
Neutrophil count nadir in patients with grade 4 drug-related neutropenia (day of cycle): ~8 days
Duration of grade 4 neutrophil decreases (in most cases, transient): < 5 days
Tolerability (DLT frequency in cycle 1 <33%) (recommended dose of 105 mg/m^2, Japanese patients): confirmed

Reference: paper PMC6247064 (Cancer Science, 2018)
